Data: ChEMBL document CHEMBL1629555, “Antimalarial activity of phenylthiazolyl-bearing hydroxamate-based histone deacetylase inhibitors” (Antimicrob Agents Chemother, 2008)
The source made the active and inactive calls. No cut-off for these calls is given here.

How the values were obtained:
[1] = test system: Plasmodium berghei; assay: Antimalarial activity against Plasmodium berghei infected in mouse assessed as parasitemia level at 32 mg/kg/day for 3 days measured on day 6 in presence of 3.6 mg/kg/day chloroquine (reference value: 37%); type: functional
Procedure, shortened: (§1)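 Mice were infected ip with 10^6 P. berghei-parasitized erythrocytes. The compound was given orally once daily on days 3, 4 and 5 post-infection in hydroxyethylcellulose-Tween 20 vehicle, alone or together with chloroquine, with 5 mice per dose group. Parasitemia (%) was read on days 3 and 6, and cures were counted as animals cured out of 5.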

[2] = test system: Plasmodium falciparum; assay: Antimicrobial activity against Plasmodium falciparum D6 infected in Aotus lemurinus lemurinus monkey at […] in presence of artemisinin; type: functional
[3] = test system: Plasmodium falciparum; assay: Antimalarial activity against chloroquine-resistant Plasmodium falciparum FVO infected in Aotus lemurinus leminurus monkey assessed as reduction in parasitemia at 8 mg/kg/day, po for 3 days; type: functional, organism-based
[4] = test system: Mus musculus; assay: Toxicity in Plasmodium berghei-infected mouse assessed as mortality at split dose of 160 mg/kg/day, po for 3 days; type: organism-based; set-up: route oral; conditions: in vivo, 72 h
[5] = test system: Plasmodium berghei; assay: Antimalarial activity against Plasmodium berghei infected in mouse assessed as parasitemia level at 32 mg/kg/day for 3 days measured on day 3 in presence of 3.6 mg/kg/day chloroquine (reference value: 0.46%); type: functional; procedure, shortened: as §1
[6] = test system: Plasmodium berghei; assay: Antimalarial activity against Plasmodium berghei infected in mouse assessed as effect on cure rate at 130 mg/kg/day, po for 7 days; type: functional, organism-based
Procedure, shortened: (§2)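 Mice were infected ip with 10^6 P. berghei-parasitized erythrocytes. The compound was given in hydroxyethylcellulose-Tween 20 vehicle, 5 mice per group, starting on day 3 post-infection. Regimens were once-daily or split daily oral doses over 3 days, subcutaneous dosing, or dosing over 7 days. Read-outs were posttreatment parasitemia on day 6 as a fraction of controls and the number of mice cured.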

[7] = Half life in mouse liver microsomes by LC/MS analysis; type: ADME, Microsome
[8] = test system: Plasmodium berghei; assay: Antimalarial activity against Plasmodium berghei infected in mouse assessed as effect on curate rate at split dose of 40 mg/kg/day, po for 3 days; type: functional, organism-based; procedure, shortened: as §2
[9] = Inhibition of histone deacetylase assessed as alteration of histone H3 acetylation by cell-based assay
Procedure, shortened: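 About 3 × 10^9 erythrocytes infected with late-trophozoite P. falciparum 3D7 were exposed to compound or to DMSO vehicle for 3.5 h at 37°C, and an untreated sample was taken at the start. Histones were extracted, about 6 × 10^8 parasites were loaded per lane on SDS–15% PAGE, and loading was checked by silver stain. Western blots were probed with anti-tetraacetyl-H4 and anti-diacetyl-H3 antisera and detected by ECL.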

[10] = test system: Plasmodium berghei; assay: Antimalarial activity against Plasmodium berghei infected in mouse assessed as parasitemia level at single dose of 80 mg/kg/day, po for 3 days measured on day 6 relative to control; type: functional
Procedure, shortened: (§3)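 Mice infected intraperitoneally with 10^6 P. berghei-parasitized erythrocytes. Drug given orally once daily on days 3, 4 and 5 post-infection in hydroxyethylcellulose-Tween 20 vehicle, 5 mice per dose group. Parasitemia measured on day 6 and expressed as a fraction of untreated control parasitemia.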

[11] = test system: Plasmodium falciparum; assay: Antimicrobial activity against Plasmodium falciparum W2 at […] in presence of mefloquine; type: functional
Procedure, shortened: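 In vitro fixed-ratio isobologram using a SYBR green I fluorescence assay. […] IC50s were standardized and FIC50 and ΣFIC50 calculated by the Berenbaum method. Reported as the average ΣFIC across dilutions or the average maximum ΣFIC, from at least 2 experiments.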

[12] = test system: Mus musculus; assay: Toxicity in Plasmodium berghei-infected mouse assessed as mortality at single dose of 80 mg/kg/day, po for 3 days; type: organism-based; set-up: route oral; conditions: in vivo, 72 h
[13] = test system: Plasmodium berghei; assay: Antimalarial activity against Plasmodium berghei infected in mouse assessed as effect on cure rate at single dose of 20 mg/kg/day, po for 3 days; type: functional, organism-based; procedure, shortened: as §2
[14] = test system: Plasmodium berghei; assay: Antimalarial activity against Plasmodium berghei infected in mouse assessed as effect on cure rate at single dose of 80 mg/kg/day, po for 3 days; type: functional, organism-based; procedure, shortened: as §2
[15] = test system: Plasmodium berghei; assay: Antimalarial activity against Plasmodium berghei infected in mouse assessed as effect on cure rate at split dose of 160 mg/kg/day, po for 3 days; type: functional, organism-based; procedure, shortened: as §2
[16] = Cmax in ICR mouse at 50 mg/kg/day, sc by LC/MS analysis; type: ADME, organism-based; set-up: dose 50 mg/kg/day, route subcutaneous; conditions: in vivo
Procedure, shortened: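 Male ICR mice, 8 weeks old, got one 50 mg/kg dose either orally or subcutaneously, with three groups of six mice per route. One mouse per group was killed at 15, 30 and 60 min and at 3, 6 and 24 h. Plasma was deproteinized with 2 volumes of acetonitrile and analysed by LC-MS/MS on a C18 column against 0–500 ng/ml standards, with parent and acid metabolite measured in the same sample. Each six-mouse group was treated as one "animal" and fitted to a two-compartment model. AUC was taken by the linear trapezoidal rule extrapolated to infinity, and Cmax and Tmax were read per "animal".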

[17] = test system: Plasmodium berghei; assay: Antimalarial activity against Plasmodium berghei infected in mouse assessed as parasitemia level at single dose of 40 mg/kg/day, po for 3 days measured on day 6 relative to control; type: functional; procedure, shortened: as §3
[18] = test system: Plasmodium falciparum; assay: Antimalarial activity against Plasmodium falciparum infected in mouse RAW264.7 cells; type: functional, organism-based
[19] = test system: Plasmodium berghei; assay: Antimalarial activity against Plasmodium berghei infected in mouse assessed as parasitemia level at 3.2 mg/kg/day for 3 days measured on day 3 in presence of 4 mg/kg/day chloroquine (reference value: 0.46%); type: functional
[20] = test system: Plasmodium berghei; assay: Antimalarial activity against Plasmodium berghei infected in mouse assessed as parasitemia level at 0.32 mg/kg/day for 3 days measured on day 6 in presence of 4 mg/kg/day chloroquine (reference value: 37%); type: functional
[21] = test system: Mus musculus; assay: Toxicity in Plasmodium berghei-infected mouse assessed as mortality at split dose of 130 mg/kg/day, sc for 3 days measured on day 5; type: organism-based; set-up: route subcutaneous; conditions: in vivo, 72 h
[22] = test system: Mus musculus; assay: Toxicity in Plasmodium berghei-infected mouse assessed as mortality at split dose of 640 mg/kg/day, po for 3 days; type: organism-based; set-up: route oral; conditions: in vivo, 72 h
[23] = test system: Plasmodium falciparum; assay: Antimalarial activity against chloroquine-resistant Plasmodium falciparum FVO infected in Aotus lemurinus […] monkey assessed as reduction in parasitemia at 16 mg/kg/day, po for 3 days; type: functional, organism-based
[24] = test system: Plasmodium berghei; assay: Antimalarial activity against Plasmodium berghei infected in mouse assessed as parasitemia level at 160 mg/kg/day for 3 days measured on day 6 in presence of 2 mg/kg/day chloroquine (reference value: 37%); type: functional; procedure, shortened: as §1
[25] = test system: Plasmodium berghei; assay: Antimalarial activity against Plasmodium berghei infected in mouse assessed as parasitemia level at 52 mg/kg/day for 3 days measured on day 3 in presence of 64 mg/kg/day chloroquine (reference value: 0.46%); type: functional; procedure, shortened: as §1

**Q.** With `Nc1cccc(-c2csc(NC(=O)CCCCCCC(=O)NO)n2)c1` as the compound, how does the Activity [1] read?
**A.** The Activity was 0.08%.

**Q.** What about the “fractional inhibitory concentration index (FICI)” value [2] of the same compound?
**A.** Its value is 2.1.

**Q.** What about the inhibition [3] of the same compound?
**A.** The inhibition was “inactive”.

**Q.** And the Activity [4]?
**A.** Its Activity is “Non-toxic”.

**Q.** And the Activity [5]?
**A.** Its Activity is 0.44%.

**Q.** And the Activity [6]?
**A.** Its Activity is “inactive”.

**Q.** What about the half-life [7] of the same compound?
**A.** Its half-life is 11 min.

**Q.** And the Activity [8]?
**A.** Its Activity is “inactive”.

**Q.** What about the IC50 [9] of the same compound?
**A.** Its IC50 is 10.4 nM.

**Q.** And the “fold change (FC)” value [10]?
**A.** Its value is 0.096.

**Q.** What about the “fractional inhibitory concentration index (FICI)” value [11] of the same compound?
**A.** Its value is 2.1.

**Q.** What about the Activity [12] of the same compound?
**A.** Its Activity is “Non-toxic”.

**Q.** And the Activity [13]?
**A.** The Activity was “inactive”.

**Q.** And the Activity [14]?
**A.** Its Activity is “inactive”.

**Q.** And the Activity [15]?
**A.** The Activity was “inactive”.

**Q.** And the Cmax [16]?
**A.** The Cmax was 403 ng/mL.

**Q.** And the “fold change (FC)” value [17]?
**A.** Its value is 0.12.

**Q.** What about the IC50 [18] of the same compound?
**A.** The IC50 was 0.59 nM.

**Q.** And the Activity [19]?
**A.** Its Activity is 0.6%.

**Q.** What about the Activity [20] of the same compound?
**A.** The Activity was 0.024%.

**Q.** What about the Activity [21] of the same compound?
**A.** The Activity was “Toxic”.

**Q.** And the Activity [22]?
**A.** The Activity was “Non-toxic”.

**Q.** And the inhibition [23]?
**A.** The inhibition was “inactive”.

**Q.** What about the Activity [24] of the same compound?
**A.** Its Activity is 0.36%.

**Q.** What about the Activity [25] of the same compound?
**A.** Its Activity is 0.48%.
